Results from ChEMBL document CHEMBL1143625, “Bisphosphonate inhibitors of Toxoplasma gondi growth: in vitro, QSAR, and in vivo investigations” (J Med Chem, 2005).

Columns and labels:
[1] = Therapeutic index (TI) value as ratio of lethal dose (LD50) to the inhibitory concentration (IC50); assay type: cell-based; details: human, KB cells; read-out: TI
[2] = In vitro inhibitory concentration against the growth of Toxoplasma gondii in human foreskin fibroblast monolayer cells (HFF cells); assay type: functional, cell-based
Procedure, shortened: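 T. gondii 2F clone tachyzoites expressing β-galactosidase, kept in HFF in DMEM with 10% FBS, 2 mM glutamine and 1 mM pyruvate. Confluent HFF monolayers were given serially diluted drug in medium, then 10^4 filtered, needle-passed tachyzoites/mL, and held 48 h at 37 °C. Cells were lysed at 50 °C, and CPRG turnover was read at 570 nm. IC50 came from a hyperbolic fit of % inhibition against concentration.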

KB = assay: Lethal dose required to inhibit the growth of human KB (nasopharyngeal carcinoma) cell line; assay type: functional; details: read-out: LD50 (the source's name)
HFF [3] = assay: Inhibitory concentration against the growth of Toxoplasma gondii overexpressing FPPS enzyme in human foreskin fibroblast monolayer cells; (control = 0.62 uM, experiment 1); assay type: functional, cell-based
Procedure, shortened: (§1)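 FPPS-overexpressing T. gondii line: 2F clone tachyzoites (beta-galactosidase) electroporated with 50 µg ptubTgFPPS-FLAG/sagCAT. Stable lines were selected with 20 µM chloramphenicol and cloned by limiting dilution, giving 4-5-fold more FPPS by Western blot. Assay: compounds serially diluted in medium on confluent HFF; 10^4 tachyzoites/mL (filtered 3 µm, needle-passed); 48 h at 37 °C. Lysis, then CPRG read at 570 nm; IC50 from rectangular hyperbolic fit of % inhibition.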

HFF [4] = assay: Inhibitory concentration against the growth of Toxoplasma gondii overexpressing FPPS enzyme in human foreskin fibroblast monolayer cells; (control = 0.55 uM, experiment 3); assay type: functional, cell-based; procedure, shortened: as §1
HFF [5] = assay: Inhibitory concentration against the growth of Toxoplasma gondii overexpressing FPPS enzyme in human foreskin fibroblast monolayer cells; (control = 0.15 uM, experiment 2); assay type: functional, cell-based; procedure, shortened: as §1
HFF [6] = assay: Inhibitory concentration against the growth of Toxoplasma gondii overexpressing FPPS enzyme in human foreskin fibroblast monolayer cells; (control = 0.29 uM); assay type: functional, cell-based; procedure, shortened: as §1
HFF [7] = assay: Inhibitory concentration against the growth of Toxoplasma gondii overexpressing FPPS enzyme in human foreskin fibroblast monolayer cells; (control = 0.79 uM, experiment 3); assay type: functional, cell-based; procedure, shortened: as §1
HFF [8] = assay: Inhibitory concentration against the growth of Toxoplasma gondii overexpressing FPPS enzyme in human foreskin fibroblast monolayer cells; (control = 0.60 uM, experiment 1); assay type: functional, cell-based; procedure, shortened: as §1
HFF [9] = assay: Inhibitory concentration against the growth of Toxoplasma gondii overexpressing FPPS enzyme in human foreskin fibroblast monolayer cells; (control = 1.1 uM, experiment 2); assay type: functional, cell-based; procedure, shortened: as §1

Row | SMILES | selectivity ratio [1] | IC50 [2] | CC50 (KB) | other results
1 | Cc1cc(C)nc(NC(P(=O)(O)O)P(=O)(O)O)c1 | 2.7 | 235 µM | 633 µM | –
2 | CCCCCCCCCC(O)(P(=O)(O)O)P(=O)(O)O | > 1620 | 0.55 µM | > 892 µM | IC50 (HFF [3]): 1.9 µM; IC50 (HFF [4]): 1.7 µM; IC50 (HFF [5]): 0.57 µM
3 | Cc1cccnc1NC(P(=O)(O)O)P(=O)(O)O | 4.02 | 44.5 µM | 179 µM | –
4 | CCCCCCC(O)(P(=O)(O)O)P(=O)(O)O | 4.23 | 25.3 µM | 107 µM | –
5 | O=P(O)(O)C(O)(CSc1ccncc1)P(=O)(O)O | > 10.3 | 72.5 µM | > 746 µM | –
6 | Cc1ccnc(NC(P(=O)(O)O)P(=O)(O)O)c1 | 2.32 | 59 µM | 137 µM | –
7 | O=P(O)(O)C(O)(Cc1ccncc1)P(=O)(O)O | 48.9 | 3.5 µM | 171 µM | –
8 | CCC(C)CNC(P(=O)(O)O)P(=O)(O)O (stereo unspecified) | 10.8 | 36.6 µM | 394 µM | –
9 | O=P(O)(O)C(O)(Cc1ccccc1)P(=O)(O)O | > 10.3 | 90.2 µM | > 931 µM | –
10 | O=P(O)(O)C(Nc1ccc(Cl)cc1Cl)P(=O)(O)O [2,4-DICHLOROPHENYLAMINOMETHYLENEBISPHOSPHONIC ACID] | – | 154 µM | – | –
11 | CCCCN(CC)C(P(=O)(O)O)P(=O)(O)O [(BUTYL(ETHYL)AMINO)METHYLENEDIPHOSPHONIC ACID] | > 7.99 | 132 µM | > 1060 µM | –
12 | CCCCNC(P(=O)(O)O)P(=O)(O)O [(BUTYLAMINO)METHYLENEDIPHOSPHONIC ACID] | 2.78 | 76.1 µM | 212 µM | –
13 | O=P(O)(O)C(NC1CCC1)P(=O)(O)O [(CYCLOBUTYLAMINO)METHYLENEDIPHOSPHONIC ACID] | 2.15 | 121 µM | 260 µM | –
14 | O=P(O)(O)C(NC1CCCCCCC1)P(=O)(O)O [(CYCLOOCTYLAMINO)METHYLENEDIPHOSPHONIC ACID] | 8.19 | 43.2 µM | 354 µM | –
15 | O=P(O)(O)C(NC1CCCC1)P(=O)(O)O [(CYCLOPENTYLAMINO)METHYLENEDIPHOSPHONIC ACID] | 9.19 | 68.4 µM | 629 µM | –
16 | O=P(O)(O)C(NC1CC1)P(=O)(O)O [(CYCLOPROPYLAMINO)METHYLENEDIPHOSPHONIC ACID] | 10.7 | 23.1 µM | 246 µM | –

Row | SMILES | selectivity ratio [1] | IC50 [2] | CC50 (KB) | other results
17 | O=P(O)(O)C(N(C1CCCCC1)C1CCCCC1)P(=O)(O)O [(DICYCLOHEXYLAMINO)METHYLENEDIPHOSPHONIC ACID] | > 20.1 | 42.1 µM | > 844 µM | –
18 | CC(C)CCNC(P(=O)(O)O)P(=O)(O)O [(ISOPENTYLAMINO)METHYLENEDIPHOSPHONIC ACID] | 3.56 | 135 µM | 480 µM | –
19 | CCCCCCCCCNC(P(=O)(O)O)P(=O)(O)O [(NONYLAMINO)METHYLENEDIPHOSPHONIC ACID] | > 103 | 8.89 µM | > 919 µM | –
20 | CCCNC(P(=O)(O)O)P(=O)(O)O [(PROPYLAMINO)METHYLENEDIPHOSPHONIC ACID] | 7.21 | 69.2 µM | 499 µM | –
21 | NCCCC(O)(P(=O)(O)O)P(=O)(O)O [ALENDRONIC ACID] | – | 109 µM | – | –
22 | O=C1C(O)=C([C@H]2CC[C@H](c3ccc(Cl)cc3)CC2)C(=O)c2ccccc21 [ATOVAQUONE] | – | – | – | IC50 (HFF [6]): 0.28 µM
23 | CCCCCN(C)CCC(O)(P(=O)(O)O)P(=O)(O)O [IBANDRONIC ACID] | 0.19 | 54.9 µM | 10.4 µM | –
24 | O=P(O)(O)C(NC1CCCCCC1)P(=O)(O)O [INCADRONIC ACID] | 4.19 | 39.6 µM | 166 µM | –
25 | O=P(O)(O)C(O)(Cc1cnc2ccccn12)P(=O)(O)O [MINODRONIC ACID] | – | 1.88 µM | – | –
26 | O=P(O)(O)C(N1CCCCCC1)P(=O)(O)O [N-(HEXAMETHYLENEIMINO)METHYLENEBISPHOSPHONIC ACID] | > 12.2 | 89.8 µM | > 1100 µM | –
27 | NCCCCCC(O)(P(=O)(O)O)P(=O)(O)O [NERIDRONIC ACID] | 11.4 | 59.7 µM | 680 µM | –
28 | NCCC(O)(P(=O)(O)O)P(=O)(O)O [PAMIDRONIC ACID] | 4.11 | 38 µM | 156 µM | –
29 | O=P(O)(O)C(O)(Cc1cccnc1)P(=O)(O)O [RISEDRONIC ACID] | 106 | 2.4 µM | 255 µM | –
30 | O=P(O)(O)C(N1CCSCC1)P(=O)(O)O [THIOMORPHOLINOMETHYLENEDIPHOSPHONIC ACID] | > 6.73 | 161 µM | > 1080 µM | –
31 | O=P(O)(O)C(O)(Cn1ccnc1)P(=O)(O)O [ZOLEDRONIC ACID] | 80.9 | 0.79 µM | 63.7 µM | IC50 (HFF [7]): 7.8 µM; IC50 (HFF [8]): 7.8 µM; IC50 (HFF [9]): 8.3 µM
